Assay [1] has as its system Canis familiaris. In words: Antihypertensive activity against angiotensin II-induced pressor response in conscious normotensive Beagle dog assessed as rate of change of mean arterial blood pressure at 2.13 mg/kg, po after 1 hr. It is filed as functional, Canis lupus familiaris, Artery. The method, boiled down:
(§1)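 Conscious normotensive Beagle dogs, 6–7 per group. Baseline BP and heart rate recorded once stable, then test compound given orally at 2.13 mg/kg. BP and heart rate read 1 h after dosing, then AngII 0.45 µg/kg iv, with waveforms recorded 1 min after injection. Values given as rate of change relative to pre-model baseline (100%), with SEM.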

Assay [2] deals with Canis familiaris. In words: Antihypertensive activity against angiotensin II-induced pressor response in conscious normotensive Beagle dog assessed as decrease in basal heart rate at 2.13 mg/kg, po after 1 hr. It counts as functional, organism-based. Further details: dose 2.13 mg/kg. The conditions noted are these: Canis lupus familiaris. The method, boiled down: as §1
Assay [3] has as its system Canis familiaris. In words: Antihypertensive activity against angiotensin II-induced pressor response in conscious normotensive Beagle dog assessed as rate of change of mean systolic blood pressure at 2.13 mg/kg, po after 1 hr. It is filed as functional, Canis lupus familiaris, Artery. An outline of the steps:
as §1

The subject of assay [4] is Canis familiaris. Kind of assay: Antihypertensive activity against angiotensin II-induced pressor response in conscious normotensive Beagle dog assessed as rate of change of mean diastolic blood pressure at 2.13 mg/kg, po after 1 hr. It counts as functional, Canis lupus familiaris, Artery. An outline of the steps: as §1

This is an account of results in ChEMBL document CHEMBL1152172, “Synthesis and biological activities of novel nonpeptide angiotensin II receptor antagonists based on benzimidazole derivatives bearing a heterocyclic ring” (Bioorg Med Chem, 2008).

Calls of active or inactive are those of the source. No cut-off for these calls is given here.

On to `CCCc1nc2c(C)cc(-c3nc4ccccc4n3C)cc2n1Cc1ccc(-c2ccccc2C2=NCCN2)cc1`, for which the Activity is on record as 97.43% in the assay with Canis familiaris [1], 96.75% with Canis familiaris [3] and 95.28% in the assay with Canis familiaris [4]. Besides, the outcome in the assay with Canis familiaris [2] was Active.

Take `CCCc1nc2c(C)cc(-c3nc4ccccc4n3C)cc2n1Cc1ccc(-c2ccccc2-c2ncn[nH]2)cc1`: the Activity in the assay with Canis familiaris [1] came to 103.37%; with Canis familiaris [3], 103.8%; in the assay with Canis familiaris [4] it was 103.14%. Moreover, the result in the assay with Canis familiaris [2] was inactive.

As for `CCCc1nc2c(C)cc(-c3nc4ccccc4n3C)cc2n1Cc1ccc(-c2ccccc2-c2ncc[nH]2)cc1`, the Activity with Canis familiaris [1] was 98.11%; with Canis familiaris [3], 98.67%; in the assay on Canis familiaris [4] it was 97.96%. Besides, the outcome in the assay with Canis familiaris [2] was Active.

For `CCCc1nc2c(C)cc(-c3nc4ccccc4n3C)cc2n1Cc1ccc(-c2ccccc2-c2ncc(Cl)[nH]2)cc1`, the Activity in the assay with Canis familiaris [1] amounted to 95.43%; in the assay with Canis familiaris [3], 95.75%; in the assay on Canis familiaris [4], 95.28%. Also, the outcome in the assay on Canis familiaris [2] was Active.

As to `CCCc1nc2c(C)cc(-c3nc4ccccc4n3C)cc2n1Cc1ccc(-c2ccccc2C(=O)O)cc1`, the Activity is on record as 96.13% in the assay with Canis familiaris [1], 95.78% in the assay with Canis familiaris [3] and 96.15% in the assay with Canis familiaris [4].
